Assay results: ChEMBL document CHEMBL1142864, “Potential cancer chemopreventive in vitro activities of monomeric xanthone derivatives from the marine algicolous fungus Monodictys putredinis” (J Nat Prod, 2007)
Activity calls are given as the source filed them. The calls are words filed in the database; no cut-off is given here.

Tests used:
[1] = molecular target: Prostaglandin G/H synthase 1 (Homo sapiens) (UniProt P23219); experiment: Inhibition of COX1 at 100 uM
In short: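 COX-1 (prostaglandin G/H synthase) activity followed by oxygen consumption during conversion of arachidonic acid to prostaglandins; single concentration 100 µM; IC50 only if inhibition exceeds 50%.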

[2] = Superoxide anion radical scavenging activity upto 50 uM; assay type: functional
In short: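 Superoxide anion generated by xanthine oxidase oxidising hypoxanthine to uric acid; scavenging tested up to 50 µM.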

[3] = Inhibition of beta-naphthoflavone-induced Cyp1A in rat […] cell; assay type: cell-based
In short: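 Enzyme source: homogenates of β-naphthoflavone-induced H4IIE rat hepatoma cells. Cyp1A activity measured as dealkylation of 3-cyano-7-ethoxycoumarin to fluorescent 3-cyano-7-hydroxycoumarin, expressed in nmol/min/mg protein. α-Naphthoflavone positive control. Dose-response to IC50; percent inhibition given at 50 µM final concentration.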

[4] = DPPH radical scavenging activity upto 250 uM; assay type: functional
In short: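 Photometric reaction with stable DPPH free radical in microplate format, compounds up to 250 µM.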

Aromatase [5] = molecular target: T1, Aromatase (Homo sapiens, UniProt P11511); experiment: Inhibition of human recombinant aromatase at 50 uM
T1 sequence (P11511 whole entry): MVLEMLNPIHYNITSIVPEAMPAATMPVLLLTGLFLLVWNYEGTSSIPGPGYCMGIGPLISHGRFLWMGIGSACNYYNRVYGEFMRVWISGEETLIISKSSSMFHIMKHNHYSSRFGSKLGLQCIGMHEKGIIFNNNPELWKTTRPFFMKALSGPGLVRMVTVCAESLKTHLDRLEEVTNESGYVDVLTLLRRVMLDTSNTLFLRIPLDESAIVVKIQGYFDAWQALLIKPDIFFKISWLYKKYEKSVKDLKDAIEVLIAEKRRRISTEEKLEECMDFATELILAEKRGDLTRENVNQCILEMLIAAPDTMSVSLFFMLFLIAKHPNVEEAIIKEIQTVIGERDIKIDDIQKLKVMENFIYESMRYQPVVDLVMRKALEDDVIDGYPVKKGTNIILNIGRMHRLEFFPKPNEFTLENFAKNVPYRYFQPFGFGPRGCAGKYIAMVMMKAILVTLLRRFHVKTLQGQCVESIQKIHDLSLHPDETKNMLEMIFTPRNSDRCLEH

[6] = Cytotoxicity against mouse Hepa 1c1c7 cells upto 50 uM; assay type: cell-based
In short: (§1)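 Hepa 1c1c7 murine hepatoma cultures exposed in parallel with the QR induction assay; tested up to 400 µM for one hydroxanthone and up to 50 µM for the others; cytotoxicity judged alongside QR specific activity.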

[7] = Cytotoxicity against mouse Hepa 1c1c7 cells upto 400 uM; assay type: cell-based; in short: as §1
[8] = tested on: Cyp1A (Rattus norvegicus); experiment: Inhibition of beta-naphthoflavone-induced Cyp1A in rat H4IIE cell at 50 uM; conditions: H4IIE cells with beta-naphthoflavone-induced Cyp1A
Aromatase [9] = molecular target: T1, Aromatase; experiment: Inhibition of human recombinant aromatase

Prostaglandin G/H synthase 1 (Homo sapiens), sequence (P23219 whole entry): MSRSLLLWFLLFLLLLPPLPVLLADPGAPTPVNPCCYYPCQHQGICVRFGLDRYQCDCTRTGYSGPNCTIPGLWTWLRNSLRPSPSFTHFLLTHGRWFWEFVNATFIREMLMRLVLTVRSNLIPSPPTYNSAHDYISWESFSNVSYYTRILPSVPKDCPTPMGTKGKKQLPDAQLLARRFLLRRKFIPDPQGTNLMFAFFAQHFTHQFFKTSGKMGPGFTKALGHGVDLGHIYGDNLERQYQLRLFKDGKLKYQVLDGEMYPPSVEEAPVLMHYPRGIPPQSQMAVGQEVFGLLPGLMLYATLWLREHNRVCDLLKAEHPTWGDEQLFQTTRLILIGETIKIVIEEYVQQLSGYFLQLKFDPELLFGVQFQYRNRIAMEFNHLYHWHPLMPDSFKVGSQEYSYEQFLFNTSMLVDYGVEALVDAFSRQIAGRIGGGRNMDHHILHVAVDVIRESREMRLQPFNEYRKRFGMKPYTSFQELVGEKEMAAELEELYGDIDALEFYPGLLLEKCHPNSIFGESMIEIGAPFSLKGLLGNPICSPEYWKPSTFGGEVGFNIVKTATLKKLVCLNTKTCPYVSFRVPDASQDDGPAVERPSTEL

SMILES	inhibition [1] [%]	Activity [2]	IC50 [3] [µM]	Activity [4]	inhibition at 50 µM (Aromatase [5]) [%]	Activity [6]	Activity [7]	inhibition at 50 µM [8] [%]	IC50 (Aromatase [9]) [µM]
C[C@H]1C[C@H](O)[C@@H]2C(=O)c3c(O)cccc3O[C@]2(C)[C@H]1O [MONODICTYSIN B]	< 50	inactive	23.3	inactive	9	Not Active			
Cc1cc(O)c2c(c1)O[C@]1(C)[C@@H](O)[C@@H](O)C[C@H](O)[C@@H]1C2=O [MONODICTYSIN A]	< 50	inactive	> 50	inactive	32		Not Active	40	
O=c1cc(-c2ccccc2)oc2c1ccc1ccccc12 [ALPHA-NAPHTHOFLAVONE]			0.0035						
Cc1cc(O)c(C(=O)c2c(O)cccc2O)c(C(=O)O)c1 [MONODICTYPHENONE]	< 50	inactive	> 50	inactive	25			28	
COc1cc(O)c2c(c1)O[C@]1(C)[C@@H](O)[C@@H](C)C[C@H](O)[C@@H]1C2=O [MONODICTYSIN C]	< 50	inactive	3	inactive		Not Active			28.3
Cc1cc(C(=O)O)c2c(=O)c3c(O)cccc3oc2c1 [MONODICTYXANTHONE]	< 50	inactive	34.8	inactive	37				
